A selection: hits, their analogues and other compounds. The true share with any hit is near 1.7%.
M5 antag – CHRM5 antagonism in calcium assay; inhibition, % at 3 µM; P08912; hit rate 0.59% among 360,000; AID 624040; CHO-hM5 cells, Fluo-8 calcium fluorescence, ACh EC80;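 active means inhibition above a per-plate cutoff, the mean of that plate's test compounds plus 3 SD, cut at about 27% in these data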
Target sequence (P08912 whole entry, looked up): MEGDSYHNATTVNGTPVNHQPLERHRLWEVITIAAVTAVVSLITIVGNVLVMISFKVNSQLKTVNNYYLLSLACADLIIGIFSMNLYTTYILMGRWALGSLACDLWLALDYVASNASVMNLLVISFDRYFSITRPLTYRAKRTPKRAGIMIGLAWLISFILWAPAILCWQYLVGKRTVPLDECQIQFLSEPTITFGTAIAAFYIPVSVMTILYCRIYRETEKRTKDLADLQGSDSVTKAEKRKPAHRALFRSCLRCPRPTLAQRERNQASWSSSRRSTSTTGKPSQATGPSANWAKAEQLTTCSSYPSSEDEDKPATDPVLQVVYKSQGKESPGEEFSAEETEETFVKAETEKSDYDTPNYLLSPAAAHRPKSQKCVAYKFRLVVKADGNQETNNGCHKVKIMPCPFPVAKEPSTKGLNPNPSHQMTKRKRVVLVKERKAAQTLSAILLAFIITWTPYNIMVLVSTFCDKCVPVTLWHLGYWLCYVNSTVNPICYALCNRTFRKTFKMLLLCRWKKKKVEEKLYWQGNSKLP
M5 ag – CHRM5 agonism in calcium assay | hit rate 0.19% among 360,000 | CHO-K1 hM5 cells, Fluo-8 calcium fluorescence; 0% DMSO wells, 100% maximal acetylcholine response | activation, % at 3 µM | P08912;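 active means activation above the run's mean over test compounds plus 3 SD, cut at about 23% in these data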;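 further: signal is peak over basal fluorescence ratio across the kinetic read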
CHO-K1 Ca antag – counter-screen for M1 antagonists: effect in parental CHO-K1 cells. ATP-induced calcium, Fluo-8 fluorescence. inhibition, % at 3 µM. hit rate 0.6% among 360,000. AID 602250;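 active means inhibition above a per-plate cutoff, the plate's mean sample inhibition plus 3 SD, cut at about 24% in these data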
CHO-K1 Ca PAM – nonselective activator or artifact in parental CHO-K1 calcium assay. hit rate 0.02% among 360,000. ATP EC20, Fluo-8 calcium fluorescence; 0% at ATP EC20, 100% at ATP max. AID 602247. activation, % at 3 µM;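 active means activation above the run cutoff, the mean activation of all test compounds plus 3 SD, cut at about 40% in these data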;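 further: peak over basal fluorescence ratio in a 140 s read after ATP addition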
M1 ag parental – nonselective activator or artifact in parental CHO-K1 cells | Fluo-8 calcium fluorescence; scaled to maximal ATP response, vehicle zero | activation, % at 3 µM | hit rate 0.48% among 360,000; in the data active means activation above about 15%;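 further: untransfected CHO-K1 host cells lacking M1 receptor as counterscreen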
CHRM5 PAM – potentiates acetylcholine response at human M5 receptor | P08912 | CHO-K1 hM5, Fluo-8 calcium, ACh EC20 PAM; 0% = ACh EC20, 100% = ACh EC100 | activation, % at 3 µM | hit rate 0.3% among 360,000;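 active means activation above the run cutoff, the mean activation of all test compounds plus 3 SD, cut at about 18% in these data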
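System – CHO-K1 hM5 cells · Compound – 3 µM, single dose · Incubation – compound preincubation 140 s before EC20 acetylcholine addition · Technique – Fluo-8 calcium fluorescence · Measure – Max/basal fluorescence ratio as % of EC20–EC100 ACh window · Benchmarks – low control EC20 acetylcholine (0%), high control EC100 acetylcholine (100%) · Replication – singlicate, one well per test compound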
Each line names hits and unclear results; the compound was inactive in the other large screens.

Nc1nc(SCc2ccccc2)c2ncn(C3OC(CO)C(O)C3O)c2n1 (stereo unspecified)	none
CCCOc1ccc(C(C(=O)OCCN(CC)CC)c2ccccc2)cc1 (stereo unspecified)	M5 antag 55
CCOC(=O)c1ccc(-c2cccc(C(F)(F)F)c2)nc1C	none
Nc1ncnc2c1ncn2[C@@H]1O[C@H](C(=O)N2CCN(c3nc4ccccc4o3)CC2)[C@@H](O)[C@H]1O	none
CC(SCc1ccccc1)C(=O)N/N=C/c1cc2c(cc1Br)OCO2 (stereo unspecified)	none
CCOC(=O)c1ccc(NC(=O)COc2ccc(CNC3CCCCC3)cc2OC)cc1	none
COc1cccc(CNC(=O)C(C)n2ccc3cc(S(=O)(=O)N4CCCCCC4)ccc32)c1 (stereo unspecified)	none
Cc1cccc(C(=O)NNC(=S)NC(=O)c2cccs2)c1	M5 ag 66, M1 ag parental 85
CN1OC[C@@H]2CN(C(=O)C(C)(C)C)[C@H](c3ccc(-c4cccnc4)cc3)C[C@@H]21	CHO-K1 Ca antag 30
CN1CCC(=C(c2ccccc2)c2ccc(Br)cc2)CC1	M5 antag 29.5, M1 ag parental 21.6
C=CCn1c(O)c(C(CC)=NCc2cccnc2)c(=O)[nH]c1=O	CHO-K1 Ca antag 25
Cc1ccc(C(=O)NC(N2CCCC2)C(Cl)(Cl)Cl)cc1 (stereo unspecified)	none
Cc1cc2nccc(-c3ccncc3)n2n1	none
CC(O)CC(=O)O (stereo unspecified)	none
Cc1ccc(C(=O)N/C(=C/c2cn(-c3ccccc3)nc2-c2ccccc2)C(=O)O)cc1	CHRM5 PAM 20
COC(=O)c1sccc1S(=O)(=O)Nc1ccc(Cl)cc1	none
CN(C)S(=O)(=O)c1ccc2oc(SCC(N)=O)nc2c1	none
CC(C)c1ccc(Nc2n[nH]c(=S)s2)cc1	CHO-K1 Ca antag 28
CCOc1ccccc1NC(=O)C(OC(=O)C1CC1)c1ccccc1 (stereo unspecified)	none
CC(=O)Nc1ccc(S(=O)(=O)N2CCN(CCc3ccccc3)CC2)cc1	none
Cc1ccc(C)c(CNS(=O)(=O)c2c(C)[nH]c(C)c2C(=O)N2CCCCC2)c1	CHRM5 PAM 19
CN1CCN(C2=Cc3ccccc3Sc3cc(F)ccc32)CC1	M5 antag 28
CC1=C(C(=O)N(C(C)C)C(C)C)CC(CC(=O)NC2CCCCC2)C(=O)N1Cc1ccc(C(C)(C)C)cc1 (stereo unspecified)	none
C[C@@]12C(=O)Nc3ccc(F)cc3C(=O)N1[C@H]1c3cc(Cl)ccc3OC[C@@H]1[C@@H]2c1ccccc1	none
COc1ccc(/C=C/C(=O)N(C)Cc2cccs2)cc1S(=O)(=O)N1CCOCC1	M1 ag parental 16.4
COc1ccc(C(C)NC(=S)NCc2ccc(F)cc2)cc1 (stereo unspecified)	none
O=C1C2C3c4ccccc4C(Br)(c4ccccc43)C2C(=O)N1c1ccccc1O (stereo unspecified)	none
COc1ccc(NC(=O)CN(C)C(=O)CN2C(=O)NC3(CCCC3)C2=O)cc1	none
CN(C)S(=O)(=O)c1ccc2oc(SCC(=O)c3c(N)n(C4CC4)c(=O)[nH]c3=O)nc2c1	M1 ag parental 20
Cc1ccc(C)c(Cn2nnc(C(=O)Nc3ccc4c(c3)OCCO4)c2N)c1	M5 ag 36
COc1ccccc1CNC(=O)C1CCC(=O)N(CCCc2ccccc2)C1 (stereo unspecified)	CHO-K1 Ca antag 32
O=C(CSc1nc2ccccc2s1)Nc1ccc(N2CCOCC2)c(Cl)c1	none
COc1ccc(OC)c(NC(=O)C(C)SCc2nc3sc(C)c(C)c3c(=O)[nH]2)c1 (stereo unspecified)	none
COc1ccc(Cc2nnc(NC(=O)c3ccc(F)cc3)s2)cc1OC	CHO-K1 Ca antag 29
O=C(O)C1Nc2c(C(F)(F)F)ccc(Cl)c2C2C=CCC12 (stereo unspecified)	CHRM5 PAM 19
COc1cc2c(C#N)c(N3CCc4ccccc4C3)nc(N)c2c(N)n1	CHRM5 PAM 37
COc1cc2c(cc1OC)/C(=C/C(=O)c1ccc(C)cc1)NCC2	none
O=C1CC(O)(C(F)(F)F)Oc2c1ccc1ccccc21 (stereo unspecified)	M1 ag parental 28
COc1cc(CC(=O)OCC(=O)Nc2sccc2C(N)=O)cc(OC)c1OC	M1 ag parental 16
CN(Cc1ccccc1)C(=O)CN1C(=O)COc2ccc(S(=O)(=O)N3CCCC3)cc21	none
CCc1c(-c2ccc(Br)cc2)ncn1Cc1cccc(-c2ccccc2)c1	M5 antag 72 (no result: CHO-K1 Ca antag, CHO-K1 Ca PAM, M1 ag parental)
Cc1ccccc1NC(=O)c1ccccn1	none
CN(C)CCNC(=O)c1sc2nc(-c3ccccc3)cc(C(F)(F)F)c2c1N	none
COc1ccc(-n2c(SCc3ccc([N+](=O)[O-])cc3)nnc2-c2ccccc2)cc1	M1 ag parental 16
O=C(Nc1ccc(F)cc1)C(c1ccccc1)N1CCN(C(=O)c2ccco2)CC1 (stereo unspecified)	none
Cc1nc([N+](=O)[O-])c(SCC(O)CCl)n1Cc1ccc(Cl)cc1 (stereo unspecified)	M1 ag parental 23
COC(=O)[C@@]1(Cc2ccc(F)cc2)[C@H]2C(CC(=O)C(=O)N3CCCC3)C(=O)C[C@H]2CN1C(=O)c1ccccc1 (stereo partly specified)	none
CCN(CC)S(=O)(=O)c1cccc(NC(=S)NC(=O)/C=C/c2ccc(S(=O)(=O)N3CCOCC3)cc2)c1	CHO-K1 Ca antag 27
Cc1scc2c1N(C(=O)CN1CCN(C)CC1)c1ccccc1NC2=O	M5 antag 99
O=C(Nc1ccc(F)cc1)C(c1ccncc1)N1CCN(C(=O)c2ccco2)CC1 (stereo unspecified)	CHRM5 PAM 20 (no result: CHO-K1 Ca antag, CHO-K1 Ca PAM, M1 ag parental)
CCOC(=O)NC(=O)/C(C#N)=C\Nc1ccc(Cl)cc1Cl	none
COc1ccc(-c2noc(CCCC(=O)N3CCN(c4cc(C)ccc4C)CC3)n2)cc1	none
CCOC(=O)C1CCN(C(=O)c2cccc(NC3=NC4CS(=O)(=O)CC4S3)c2)CC1 (stereo unspecified)	none
CCOC(=O)c1c(C)n(C)c2cc(-c3cccc(C(F)(F)F)c3)c(O)cc12	CHO-K1 Ca antag 27
O=C(NC(=S)NNC(=O)c1ccccc1O)c1ccc(F)cc1	M1 ag parental 30
Fc1ccc(Nc2nnc(C(F)(F)F)s2)cc1Cl	M5 antag 32.0, CHO-K1 Ca antag 40.8
COC(CNC(=O)c1ccc2c(c1)ncn2-c1ccc(C)cc1C)OC	M1 ag parental 18
O=C(CSc1nc2ccccc2c(=O)n1-c1cccc(C(F)(F)F)c1)NC1CC1	none
O=C(COc1ccc2c(c1)OCO2)Nc1ccccc1F	none
CC(CN1CCCCC1)OC(=O)C(C)(c1ccccc1)c1ccccc1 (stereo unspecified)	M5 antag 40
O=C(N/N=C\C=C\c1ccco1)c1cncc(Br)c1	none
Cn1nccc1NC(=O)Nc1ccc(Cl)cc1	none
